The values below come from PMC6217529 (ACS Omega, 2018).

Structures are written as SMILES. “Also recorded” adds a separate entry of the source.

The subject of one data set is platelets (PRP). In words: Epinephrine-induced platelet aggregation in PRP. In kind it is cell-based, human. The settings on record: agonist epinephrine. The method in brief: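 Platelet-rich plasma (PRP) and platelet-poor plasma (PPP) were prepared from fresh blood of healthy human donors, and PRP was adjusted with PPP to 3.1 × 10^8 platelets/mL at 37 °C. PRP was pre-incubated with test compound (10, 20 or 30 μg) in a 0.25 mL reaction volume. Aggregation was started with 5 μM epinephrine and traced on a dual-channel optical lumi-aggregometer. Inhibition % was plotted against dose, from three independent experiments.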

Data set [1] concerns mice. In words: Edema inducing activity in mice foot pads. To be noted: up to 100 μg. Type of data set: in vivo.
For data set [2], the system named is mice. In words: Hemorrhagic activity in mice, intradermal. In kind it is in vivo. To be noted: up to 100 μg.

On to `Cn1c(-c2ccc(Br)s2)nc2cc(-c3nnc(-c4cc(-c5cc(F)cc(F)c5)nc5ccccc45)o3)ccc21` [8a, 2-(2-(5-Bromothiophen-2-yl)-1-methyl-1H-benzo[d]imidazol-5-yl)-5-(2-(3,5-difluorophenyl)quinolin-4-yl)-1,3,4-oxadiazole], for which the “ability to inhibit epinephrine-induced platelet aggregation (in words)” value in the data set with platelets (PRP) is “able to inhibit the epinephrine-induced platelet aggregation”. In the data set on mice [1], the “edema in experimental mice (in words)” value was “anti-edema; also recorded: active in preventing hemorrhage and edema”. Also, the “hemorrhage in experimental mice (in words)” value in the data set on mice [2] was “anti-hemorrhagic”.
For the compound `Cn1c(-c2ccc(Br)s2)nc2cc(-c3nnc(-c4cc(-c5ccc(Cl)cc5Cl)nc5ccccc45)o3)ccc21` [8d, 2-(2-(5-Bromothiophen-2-yl)-1-methyl-1H-benzo[d]imidazol-5-yl)-5-(2-(2,4-dichlorophenyl)quinolin-4-yl)-1,3,4-oxadiazole], in the data set on platelets (PRP), the “ability to inhibit epinephrine-induced platelet aggregation (in words)” value is “but not the 8d sample”. In the data set on mice [1], the “edema in experimental mice (in words)” value was “anti-edema; also recorded: active in preventing hemorrhage and edema”. The “hemorrhage in experimental mice (in words)” value with mice [2] is “anti-hemorrhagic”.
